Measured values reported in ChEMBL document CHEMBL1146231, “Novel semisynthetic derivative of antibiotic Eremomycin active against drug-resistant gram-positive pathogens including Bacillus anthracis” (J Med Chem, 2007).
Values after ≈ are worked out from the molar mass of the structure shown. Active and inactive are the calls of the source. The rule behind the calls is not given here.

Legend:
[1] = tested on: Staphylococcus haemolyticus; assay: Antimicrobial activity against Staphylococcus haemolyticus 602 isolate; assay type: functional
How it was run: (§1)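 MICs were run by broth microdilution as recommended by NCCLS, in cation-adjusted Mueller-Hinton broth. Compound was serially diluted 2-fold, over a final range of 64 to 0.03 µg/mL after inoculation.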

[2] = tested on: Staphylococcus epidermidis; assay: Antimicrobial activity against Staphylococcus epidermidis 533 isolate; assay type: functional; how it was run: as §1
Staphylococcus aureus [3] = assay: Antimicrobial activity against glycopeptide intermediate resistant Staphylococcus aureus 3793 isolate; assay type: functional; how it was run: as §1
Staphylococcus aureus [4] = assay: Antimicrobial activity against glycopeptide intermediate resistant Staphylococcus aureus 3798 isolate; assay type: functional; how it was run: as §1
Enterococcus faecium [5] = assay: Antimicrobial activity against vancomycin-susceptible Enterococcus faecium 568 isolate; assay type: functional; how it was run: as §1
Enterococcus faecalis [6] = assay: Antimicrobial activity against vancomycin-susceptible Enterococcus faecalis 559 isolate; assay type: functional; how it was run: as §1
Enterococcus faecium [7] = assay: Antimicrobial activity against vancomycin-resistant Enterococcus faecium 569 isolate; assay type: functional; how it was run: as §1
Enterococcus faecalis [8] = assay: Antimicrobial activity against vancomycin-resistant Enterococcus faecalis 560 isolate; assay type: functional; how it was run: as §1
[9] = Cmax in BALB/c mouse at 25 mg/kg, iv; assay type: ADME, organism-based; set-up: dose 25 mg/kg, route intravenous; settings: in vivo
How it was run: (§2)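 Female BALB/c mice received the test compound by the iv, sc, ip or po route. Plasma exposure gave Cmax, bioavailability from the sc, ip and po routes, iv half-life, clearance and Vss. Clinical observations and mortality were also recorded.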

[10] = Cmax in BALB/c mouse at 25 mg/kg, sc; assay type: ADME, organism-based; set-up: dose 25 mg/kg, route subcutaneous; settings: in vivo; how it was run: as §2
[11] = Cmax in BALB/c mouse at 25 mg/kg, ip; assay type: ADME, organism-based; set-up: dose 25 mg/kg, route intraperitoneal; settings: in vivo; how it was run: as §2
[12] = Half life in BALB/c mouse at 25 mg/kg, iv; assay type: ADME, organism-based; set-up: dose 25 mg/kg, route intravenous; settings: in vivo; how it was run: as §2
[13] = Clearance in BALB/c mouse at 25 mg/kg, iv; assay type: ADME, organism-based; set-up: dose 25 mg/kg, route intravenous; settings: in vivo; how it was run: as §2
[14] = Volume of distribution in BALB/c mouse at 25 mg/kg, iv; assay type: ADME, organism-based; set-up: dose 25 mg/kg, route intravenous; settings: in vivo, read-out: Vss; how it was run: as §2
[15] = Bioavailability in BALB/c mouse at 25 mg/kg, sc; assay type: ADME, organism-based; settings: in vivo; how it was run: as §2
[16] = Bioavailability in BALB/c mouse at 25 mg/kg, ip; assay type: ADME, organism-based; settings: in vivo; how it was run: as §2
[17] = Bioavailability in BALB/c mouse at 70 mg/kg, po; assay type: ADME, organism-based; settings: in vivo; how it was run: as §2
Bacillus anthracis [18] = assay: Protection against Bacillus anthracis challenged BALB/c mouse at 50 mg/kg, iv; assay type: functional, organism-based; set-up: dose 50 mg/kg
Mus musculus [19] = assay: Survival of BALB/c mouse infected with Staphylococcus aureus PGO#172 assessed as mortality at 50 mg/kg, iv; assay type: functional, organism-based; set-up: dose 50 mg/kg
How it was run: (§3)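 Mice received a lethal dose of S. aureus PGO#172 (ATCC#29213) by intraperitoneal injection. They were treated with an iv bolus at 1, 5, 10, 25 or 50 mg/kg, in groups of five. Mortality was the endpoint, and ED50 was derived from the dose-response.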

Mus musculus [20] = assay: Survival of BALB/c mouse infected with Staphylococcus aureus PGO#172 assessed as mortality at 1 mg/kg, iv; assay type: functional, organism-based; set-up: dose 1 mg/kg; how it was run: as §3
Bacillus anthracis [21] = assay: Protection against Bacillus anthracis challenged BALB/c mouse at 25 mg/kg, iv; assay type: functional, organism-based; set-up: dose 25 mg/kg
Staphylococcus aureus [22] = assay: Antimicrobial activity against methicillin-resistant Staphylococcus aureus Stau_HIP5827 isolate; assay type: functional; how it was run: as §1
Enterococcus faecalis [23] = assay: Antimicrobial activity against vancomycin-susceptible Enterococcus faecalis Enfa_29212 isolate; assay type: functional; how it was run: as §1
Enterococcus faecalis [24] = assay: Antimicrobial activity against vancomycin-resistant Enterococcus faecalis Enfa_t29862 isolate; assay type: functional; how it was run: as §1
Enterococcus faecalis [25] = assay: Antimicrobial activity against vancomycin-resistant Enterococcus faecalis Enfa_vre-2 isolate; assay type: functional; how it was run: as §1
Escherichia coli = assay: Antimicrobial activity against Escherichia coli Esco_25922 isolate; assay type: functional

Compound | MIC [1] [µg/mL] | MIC [2] [µg/mL] | MIC (Staphylococcus aureus [3]) [µg/mL] | MIC (Staphylococcus aureus [4]) [µg/mL] | MIC (Enterococcus faecium [5]) [µg/mL] | MIC (Enterococcus faecalis [6]) [µg/mL] | MIC (Enterococcus faecium [7]) [µg/mL] | MIC (Enterococcus faecalis [8]) [µg/mL] | also measured
CN[C@H](CC(C)C)C(=O)N[C@H]1C(=O)N[C@@H](CC(N)=O)C(=O)N[C@H]2C(=O)N[C@H]3C(=O)N[C@H](C(=O)N[C@H](C(=O)NC4C5CC6CC(C5)CC4C6)c4cc(O)cc(O)c4-c4cc3ccc4O)[C@H](O[C@@H]3C[C@@](C)(N)[C@H](O)[C@@H](C)O3)c3ccc(cc3)Oc3cc2cc(c3O[C@H]2O[C@@H](CO)[C@H](O)[C@@H](O)[C@@H]2O[C@H]2C[C@](C)(N)[C@@H](O)[C@H](C)O2)Oc2ccc(cc2Cl)[C@H]1O (some centres undefined) | 1 (≈ 0.591 µM) | 0.5 (≈ 0.296 µM) | 2 (≈ 1.18 µM) | 2 (≈ 1.18 µM) | 1 (≈ 0.591 µM) | 1 (≈ 0.591 µM) | 16 (≈ 9.46 µM) | 16 (≈ 9.46 µM) | –
CN[C@H](CC(C)C)C(=O)N[C@H]1C(=O)N[C@@H](CC(N)=O)C(=O)N[C@H]2C(=O)N[C@H]3C(=O)N[C@H](C(=O)N[C@H](C(=O)NC45CC6CC(CC(C6)C4)C5)c4cc(O)cc(O)c4-c4cc3ccc4O)[C@H](O[C@@H]3C[C@@](C)(N)[C@H](O)[C@@H](C)O3)c3ccc(cc3)Oc3cc2cc(c3O[C@H]2O[C@@H](CO)[C@H](O)[C@@H](O)[C@@H]2O[C@H]2C[C@](C)(N)[C@@H](O)[C@H](C)O2)Oc2ccc(cc2Cl)[C@H]1O | – | – | – | – | – | – | – | – | Cmax [9]: 11500 ng/mL; Cmax [10]: 7200 ng/mL; Cmax [11]: 9700 ng/mL; half-life [12]: 2.8 h; clearance [13]: 8.93 mL/min/kg; Vd [14]: 2.18 L/kg; bioavailability [15]: 78%; bioavailability [16]: 95%; bioavailability [17]: 0%
CN[C@H](CC(C)C)C(=O)N[C@H]1C(=O)N[C@@H](CC(N)=O)C(=O)N[C@H]2C(=O)N[C@H]3C(=O)N[C@H](C(=O)N[C@H](C(=O)NCC4C5CC6CC(C5)CC4C6)c4cc(O)cc(O)c4-c4cc3ccc4O)[C@H](O[C@@H]3C[C@@](C)(N)[C@H](O)[C@@H](C)O3)c3ccc(cc3)Oc3cc2cc(c3O[C@H]2O[C@@H](CO)[C@H](O)[C@@H](O)[C@@H]2O[C@H]2C[C@](C)(N)[C@@H](O)[C@H](C)O2)Oc2ccc(cc2Cl)[C@H]1O (some centres undefined) | 0.5 (≈ 0.293 µM) | 0.5 (≈ 0.293 µM) | 1 (≈ 0.586 µM) | 2 (≈ 1.17 µM) | 0.5 (≈ 0.293 µM) | 1 (≈ 0.586 µM) | 16 (≈ 9.38 µM) | 16 (≈ 9.38 µM) | –
CN[C@H](CC(C)C)C(=O)N[C@H]1C(=O)N[C@@H](CC(N)=O)C(=O)N[C@H]2C(=O)N[C@H]3C(=O)N[C@H](C(=O)N[C@H](C(=O)O)c4cc(O)cc(O)c4-c4cc3ccc4O)[C@H](O[C@@H]3C[C@@](C)(N)[C@H](O)[C@@H](C)O3)c3ccc(cc3)Oc3cc2cc(c3O[C@H]2O[C@@H](CO)[C@H](O)[C@@H](O)[C@@H]2O[C@H]2C[C@](C)(N)[C@@H](O)[C@H](C)O2)Oc2ccc(cc2Cl)[C@H]1O [EREMOMYCIN] | 0.25 (≈ 0.16 µM) | 0.25 (≈ 0.16 µM) | 8 (≈ 5.13 µM) | 8 (≈ 5.13 µM) | 0.5 (≈ 0.321 µM) | 0.5 (≈ 0.321 µM) | > 128 | > 128 | –
CN[C@H](CC(C)C)C(=O)N[C@H]1C(=O)N[C@@H](CC(N)=O)C(=O)N[C@H]2C(=O)N[C@H]3C(=O)N[C@H](C(=O)N[C@H](C(=O)NC4C5CC6CC(C5)CC4C6)c4cc(O)cc(O)c4-c4cc3ccc4O)[C@H](O)c3ccc(c(Cl)c3)Oc3cc2cc(c3O[C@H]2O[C@@H](CO)[C@H](O)[C@@H](O)[C@@H]2O[C@H]2C[C@@](C)(N)C(O)[C@@H](C)O2)Oc2ccc(cc2Cl)[C@H]1O (some centres undefined) | 1 (≈ 0.632 µM) | 1 (≈ 0.632 µM) | 4 (≈ 2.53 µM) | 4 (≈ 2.53 µM) | 0.5 (≈ 0.316 µM) | 0.5 (≈ 0.316 µM) | 64 (≈ 40.4 µM) | 64 (≈ 40.4 µM) | –
CN[C@H](CC(C)C)C(=O)N[C@H]1C(=O)N[C@@H](CC(N)=O)C(=O)N[C@H]2C(=O)N[C@H]3C(=O)N[C@H](C(=O)N[C@H](C(=O)NC(C)C4C5CC6CC(C5)CC4C6)c4cc(O)cc(O)c4-c4cc3ccc4O)[C@H](O[C@@H]3C[C@@](C)(N)[C@H](O)[C@@H](C)O3)c3ccc(cc3)Oc3cc2cc(c3O[C@H]2O[C@@H](CO)[C@H](O)[C@@H](O)[C@@H]2O[C@H]2C[C@](C)(N)[C@@H](O)[C@H](C)O2)Oc2ccc(cc2Cl)[C@H]1O (some centres undefined) | 1 (≈ 0.582 µM) | 0.5 (≈ 0.291 µM) | 4 (≈ 2.33 µM) | 2 (≈ 1.16 µM) | 0.5 (≈ 0.291 µM) | 1 (≈ 0.582 µM) | 16 (≈ 9.31 µM) | 16 (≈ 9.31 µM) | –
CN[C@H](CC(C)C)C(=O)N[C@H]1C(=O)N[C@@H](CC(N)=O)C(=O)N[C@H]2C(=O)N[C@H]3C(=O)N[C@H](C(=O)N[C@@H](C(=O)NC45CC6CC(CC(C6)C4)C5)c4cc(O)cc(O)c4-c4cc3ccc4O)[C@H](O[C@@H]3C[C@@](C)(N)[C@H](O)[C@@H](C)O3)c3ccc(cc3)Oc3cc2cc(c3O[C@H]2O[C@@H](CO)[C@H](O)[C@@H](O)[C@@H]2O[C@H]2C[C@](C)(N)[C@@H](O)[C@H](C)O2)Oc2ccc(cc2Cl)[C@H]1O | – | – | – | – | – | – | – | – | Activity (Bacillus anthracis [18]): Active; Activity (Mus musculus [19]): Active; Activity (Mus musculus [20]): inactive; Activity (Bacillus anthracis [21]): Active
CN[C@H](CC(C)C)C(=O)N[C@H]1C(=O)N[C@@H](CC(N)=O)C(=O)N[C@H]2C(=O)N[C@H]3C(=O)N[C@H](C(=O)N[C@H](C(=O)O)c4cc(O)cc(O)c4-c4cc3ccc4O)[C@H](O)c3ccc(c(Cl)c3)Oc3cc2cc(c3O[C@@H]2O[C@H](CO)[C@@H](O)[C@H](O)[C@H]2O[C@H]2C[C@](C)(N)[C@H](O)[C@H](C)O2)Oc2ccc(cc2Cl)[C@H]1O [VANCOMYCIN] | 2 (≈ 1.38 µM) | – | 16 (≈ 11 µM) | 8 (≈ 5.52 µM) | – | 1 (≈ 0.69 µM) | > 128 | > 128 | MIC (Staphylococcus aureus [22]): 8 µg/mL (≈ 5.52 µM); MIC (Enterococcus faecalis [23]): 2 µg/mL (≈ 1.38 µM); MIC (Enterococcus faecalis [24]): > 64 µg/mL; MIC (Enterococcus faecalis [25]): > 64 µg/mL; MIC (Escherichia coli): > 50 µg/mL
